Measurements as given in ChEMBL document CHEMBL1135836, “Cyclodextrin-derived host molecules as reversal agents for the neuromuscular blocker rocuronium bromide: synthesis and structure-activity relationships” (J Med Chem, 2002).

Key:
Type in all cases: functional
Cavia porcellus [1] = assay: In vivo reversal activity versus ~90% block by rocuronium in guinea pig
In short: (§1)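 Male Dunkin-Hartley guinea pigs (600-900 g), anaesthetized ip with pentobarbitone 10 mg/kg plus urethane 1000 mg/kg, tracheotomized and ventilated. Continuous iv rocuronium infusion (~10 nmol kg-1 min-1) was raised to a steady 85-90% block. Increasing iv doses of agent were given cumulatively. ED50 = 50% recovery versus preblock twitch, by regression. Mean ± SEM of at least two experiments, or one.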

Cavia porcellus [2] = assay: In vivo reversal activity versus ~90% block by rocuronium in guinea pig, expressed as % of maximum reversal at 1.7 umol/kg conc.; in short: as §1
Mus musculus [3] = species: Mus musculus; assay: In vitro reversal activity versus ~90% block by rocuronium in isolated mouse hemidiaphragm, expressed as effective conc.
Mus musculus [4] = species: Mus musculus; assay: In vitro reversal activity versus ~90% block by rocuronium in isolated mouse hemidiaphragm, expressed as % of maximum reversal at 7.2 uM conc.
Cavia porcellus [5] = assay: In vivo reversal activity versus ~90% block by rocuronium in guinea pig, expressed as % of maximum reversal at 11 umol/kg conc.; in short: as §1
Mus musculus [6] = species: Mus musculus; assay: In vitro reversal activity versus ~90% block by rocuronium in isolated mouse hemidiaphragm, expressed as % of maximum reversal at 252 uM conc.
Cavia porcellus [7] = assay: In vivo reversal activity versus ~90% block by rocuronium in guinea pig, expressed as % of maximum reversal at 47umol/kg conc.
In short: (§2)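 Male Dunkin-Hartley guinea pigs (600-900 g) anaesthetized ip with pentobarbitone 10 mg/kg plus urethane 1000 mg/kg, tracheotomized and artificially ventilated. Continuous iv rocuronium bromide infusion (~10 nmol kg-1 min-1) raised until steady-state twitch block of 85-90%. Increasing single iv doses of reversal agent given by a separate catheter. Max reversal is peak twitch recovery versus preblock height at highest dose tested; means ± SEM, n ≥ 2 or single experiment.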

Mus musculus [8] = species: Mus musculus; assay: In vitro reversal activity versus ~90% block by rocuronium in isolated mouse hemidiaphragm, expressed as % of maximum reversal at 144 uM conc.
Felis catus [9] = assay: Percent increase in contraction of nictitating membrane in anesthetized cat (dosed with standard combination of neostigmin (24.3 umol/kg) + atropine 15 umol/kg)
Felis catus [10] = assay: Percent of maximum change of HR in anesthetized cat (dosed with standard combination of neostigmin (24.3 umol/kg) + atropine 15 umol/kg)
Felis catus [11] = assay: Percent of maximum change of decrease in HR (bpm) by vagal stimulation in anesthetized cat (dosed with standard combination of neostigmin (24.3 umol/kg) + atropine 15 umol/kg)
Felis catus [12] = assay: Percent of maximum change in BP in anesthetized cat (dosed with standard combination of neostigmin (24.3 umol/kg) + atropine 15 umol/kg)
Cavia porcellus [13] = assay: In vivo reversal activity versus ~90% block by rocuronium in guinea pig, expressed as % of maximum reversal at 1.6 umol/kg conc.; in short: as §1
Mus musculus [14] = species: Mus musculus; assay: In vitro reversal activity versus ~90% block by rocuronium in isolated mouse hemidiaphragm, expressed as % of maximum reversal at 2.9 uM conc.
Cavia porcellus [15] = assay: In vivo reversal activity versus ~90% block by rocuronium in guinea pig, expressed as % of maximum reversal at 33.1 umol/kg conc.; in short: as §2
Mus musculus [16] = species: Mus musculus; assay: In vitro reversal activity versus ~90% block by rocuronium in isolated mouse hemidiaphragm, expressed as % of maximum reversal at 10.8uM conc.
Cavia porcellus [17] = assay: In vivo reversal activity versus ~90% block by rocuronium in guinea pig, expressed as % of maximum reversal at 1.2 umol/kg conc.; in short: as §1
Mus musculus [18] = species: Mus musculus; assay: In vitro reversal activity versus ~90% block by rocuronium in isolated mouse hemidiaphragm, expressed as % of maximum reversal at 3.6 uM conc.
Mus musculus [19] = species: Mus musculus; assay: In vitro reversal activity versus ~90% block by rocuronium in isolated mouse hemidiaphragm, expressed as % of maximum reversal at 16.2 uM conc.
Cavia porcellus [20] = assay: In vivo reversal activity versus ~90% block by rocuronium in guinea pig, expressed as % of maximum reversal at 2.1 umol/kg conc.; in short: as §2
Mus musculus [21] = species: Mus musculus; assay: In vitro reversal activity versus ~90% block by rocuronium in isolated mouse hemidiaphragm, expressed as % of maximum reversal at a conc. of 360 uM
Cavia porcellus [22] = assay: In vivo reversal activity versus ~90% block by rocuronium in guinea pig, expressed as % maximum reversal at 1018 umol/kg conc.; in short: as §1
Cavia porcellus [23] = assay: In vivo reversal activity versus ~90% block by rocuronium in guinea pig, expressed as % of maximum reversal at 9.6 […] conc.; in short: as §2
Cavia porcellus [24] = assay: In vivo reversal activity versus ~90% block by rocuronium in guinea pig, expressed as % of maximum reversal at 0.2 umol/kg conc.; in short: as §1

## O=S(=O)([O-])CSCC1O[C@@H]2O[C@@H]3C(CSCS(=O)(=O)[O-])O[C@H](O[C@@H]4C(CSCS(=O)(=O)[O-])O[C@H](O[C@@H]5C(CSCS(=O)(=O)[O-])O[C@H](O[C@@H]6C(CSCS(=O)(=O)[O-])O[C@H](O[C@@H]7C(CSCS(=O)(=O)[O-])O[C@H](O[C@@H]8C(CSCS(=O)(=O)[O-])O[C@H](O[C@@H]9C(CSCS(=O)(=O)[O-])O[C@H](O[C@H]1C(O)C2O)C(O)C9O)C(O)C8O)C(O)C7O)C(O)C6O)C(O)C5O)C(O)C4O)C(O)C3O.[Na+].[Na+].[Na+].[Na+].[Na+].[Na+].[Na+].[Na+] (some centres undefined)
Cavia porcellus [1]
  ED50: 0.06 µmol/kg
Cavia porcellus [2]
  Max reversal: 106.5%
Mus musculus [3]
  EC50: 0.36 µM
Mus musculus [4]
  Max reversal: 101.4%

## O=C([O-])c1ccccc1SCC1O[C@@H]2O[C@@H]3C(CO)O[C@H](O[C@@H]4C(CO)O[C@H](O[C@@H]5C(CO)O[C@H](O[C@@H]6C(CO)O[C@H](O[C@@H]7C(CO)O[C@H](O[C@@H]8C(CO)O[C@H](O[C@@H]9C(CO)O[C@H](O[C@H]1C(O)C2O)C(O)C9O)C(O)C8O)C(O)C7O)C(O)C6O)C(O)C5O)C(O)C4O)C(O)C3O.[Na+] (some centres undefined)
Cavia porcellus [1]
  ED50: 1.3 µmol/kg
Cavia porcellus [5]
  Max reversal: 93%
Mus musculus [3]
  EC50: 97.6 µM
Mus musculus [6]
  Max reversal: 86.3%

## OCC1O[C@@H]2O[C@@H]3C(CO)O[C@H](O[C@@H]4C(CO)O[C@H](O[C@@H]5C(CO)O[C@H](O[C@@H]6C(CO)O[C@H](O[C@@H]7C(CO)O[C@H](O[C@@H]8C(CO)O[C@H](O[C@@H]9C(CO)O[C@H](O[C@H]1C(O)C2O)C(O)C9O)C(O)C8O)C(O)C7O)C(O)C6O)C(O)C5O)C(O)C4O)C(O)C3O (some centres undefined)
Cavia porcellus [1]
  ED50: 4 µmol/kg
Cavia porcellus [7]
  Max reversal: 104.7%
Mus musculus [8]
  Max reversal: 94.1%
Mus musculus [3]
  EC50: 34.6 µM

## CN(C)C(=O)Oc1cccc([N+](C)(C)C)c1.CN1[C@@H]2CC[C@H]1C[C@H](OC(=O)C(CO)c1ccccc1)C2.[Br-] (some centres undefined)
Felis catus [9]
  Increase: -7.2%
Felis catus [10]
  HR: -7.1 beats min-1
Felis catus [11]
  Decrease: -64.8%
Felis catus [12]
  BP: 17.7 mmHg

## O=C([O-])Cc1ccc(SCC2O[C@@H]3O[C@@H]4C(CSc5ccc(CC(=O)[O-])cc5)O[C@H](O[C@@H]5C(CSc6ccc(CC(=O)[O-])cc6)O[C@H](O[C@@H]6C(CSc7ccc(CC(=O)[O-])cc7)O[C@H](O[C@@H]7C(CSc8ccc(CC(=O)[O-])cc8)O[C@H](O[C@@H]8C(CSc9ccc(CC(=O)[O-])cc9)O[C@H](O[C@@H]9C(CSc%10ccc(CC(=O)[O-])cc%10)O[C@H](O[C@@H]%10C(CSc%11ccc(CC(=O)[O-])cc%11)O[C@H](O[C@H]2C(O)C3O)C(O)C%10O)C(O)C9O)C(O)C8O)C(O)C7O)C(O)C6O)C(O)C5O)C(O)C4O)cc1.[Na+].[Na+].[Na+].[Na+].[Na+].[Na+].[Na+].[Na+] (some centres undefined)
Cavia porcellus [1]
  ED50: 0.14 µmol/kg
Cavia porcellus [13]
  Max reversal: 103.8%
Mus musculus [3]
  EC50: 1.4 µM
Mus musculus [14]
  Max reversal: 98.9%

## NC(=O)CCCSCC1O[C@@H]2O[C@@H]3C(CSCCCC(N)=O)O[C@H](O[C@@H]4C(CSCCCC(N)=O)O[C@H](O[C@@H]5C(CSCCCC(N)=O)O[C@H](O[C@@H]6C(CSCCCC(N)=O)O[C@H](O[C@@H]7C(CSCCCC(N)=O)O[C@H](O[C@@H]8C(CSCCCC(N)=O)O[C@H](O[C@@H]9C(CSCCCC(N)=O)O[C@H](O[C@H]1C(O)C2O)C(O)C9O)C(O)C8O)C(O)C7O)C(O)C6O)C(O)C5O)C(O)C4O)C(O)C3O (some centres undefined)
Cavia porcellus [1]
  ED50: 0.58 µmol/kg
Cavia porcellus [15]
  Max reversal: 94.2%
Mus musculus [16]
  Max reversal: 85.4%
Mus musculus [3]
  EC50: 5 µM

## OC1C(O)[C@@H]2O[C@H]3OC(CSCCCc4nn[n-]n4)[C@@H](O[C@H]4OC(CSCCCc5nn[n-]n5)[C@@H](O[C@H]5OC(CSCCCc6nn[n-]n6)[C@@H](O[C@H]6OC(CSCCCc7nn[n-]n7)[C@@H](O[C@H]7OC(CSCCCc8nn[n-]n8)[C@@H](O[C@H]8OC(CSCCCc9nn[n-]n9)[C@@H](O[C@H]9OC(CSCCCc%10nn[n-]n%10)[C@@H](O[C@H]1OC2CSCCCc1nn[n-]n1)C(O)C9O)C(O)C8O)C(O)C7O)C(O)C6O)C(O)C5O)C(O)C4O)C(O)C3O.[Na+].[Na+].[Na+].[Na+].[Na+].[Na+].[Na+].[Na+] (some centres undefined)
Cavia porcellus [1]
  ED50: 0.22 µmol/kg
Cavia porcellus [17]
  Max reversal: 109%
Mus musculus [18]
  Max reversal: 89.9%
Mus musculus [3]
  EC50: 0.6 µM

## O=C(O)CCOCCSCC1O[C@@H]2O[C@@H]3C(CSCCOCCO)O[C@H](O[C@@H]4C(CSCCOCCO)O[C@H](O[C@@H]5C(CSCCOCCO)O[C@H](O[C@@H]6C(CSCCOCCO)O[C@H](O[C@@H]7C(CSCCOCCO)O[C@H](O[C@@H]8C(CSCCOCCO)O[C@H](O[C@@H]9C(CSCCOCCO)O[C@H](O[C@H]1C(O)C2O)C(O)C9O)C(O)C8O)C(O)C7O)C(O)C6O)C(O)C5O)C(O)C4O)C(O)C3O (some centres undefined)
Cavia porcellus [1]
  ED50: 0.47 µmol/kg
Mus musculus [19]
  Max reversal: 66.1%
Cavia porcellus [20]
  Max reversal: 92.2%
Mus musculus [3]
  EC50: 9.1 µM

## OCC1O[C@@H]2O[C@@H]3C(CO)O[C@H](O[C@@H]4C(CO)O[C@H](O[C@@H]5C(CO)O[C@H](O[C@@H]6C(CO)O[C@H](O[C@@H]7C(CO)O[C@H](O[C@H]1C(O)C2O)C(O)C7O)C(O)C6O)C(O)C5O)C(O)C4O)C(O)C3O (some centres undefined)
Cavia porcellus [1]
  ED50: 1580 µmol/kg
Mus musculus [21]
  Max reversal: 9.7%
Cavia porcellus [22]
  Max reversal: 6.4%
Mus musculus [3]
  EC50: > 360 µM

## O=C([O-])CSCC1O[C@@H]2O[C@@H]3C(CSCC(=O)[O-])O[C@H](O[C@@H]4C(CSCC(=O)[O-])O[C@H](O[C@@H]5C(CSCC(=O)[O-])O[C@@H](O[C@@H]6C(CSCC(=O)[O-])O[C@H](O[C@@H]7C(CSCC(=O)[O-])O[C@H](O[C@@H]8C(CSCC(=O)[O-])O[C@H](O[C@H]1C(O)C2O)C(O)C8O)C(O)C7O)C(O)C6O)C(O)C5O)C(O)C4O)C(O)C3O.[Na+].[Na+].[Na+].[Na+].[Na+].[Na+].[Na+] (some centres undefined)
Cavia porcellus [1]
  ED50: 0.93 µmol/kg
Cavia porcellus [23]
  Max reversal: 89.6%
Mus musculus [19]
  Max reversal: 97.3%
Mus musculus [3]
  EC50: 6.5 µM

## O=S(=O)([O-])CCCSCC1O[C@@H]2O[C@@H]3C(CSCCCS(=O)(=O)[O-])O[C@H](O[C@@H]4C(CSCCCS(=O)(=O)[O-])O[C@H](O[C@@H]5C(CSCCCS(=O)(=O)[O-])O[C@H](O[C@@H]6C(CSCCCS(=O)(=O)[O-])O[C@H](O[C@@H]7C(CSCCCS(=O)(=O)[O-])O[C@H](O[C@@H]8C(CSCCCS(=O)(=O)[O-])O[C@H](O[C@@H]9C(CSCCCS(=O)(=O)[O-])O[C@H](O[C@H]1C(O)C2O)C(O)C9O)C(O)C8O)C(O)C7O)C(O)C6O)C(O)C5O)C(O)C4O)C(O)C3O.[Na+].[Na+].[Na+].[Na+].[Na+].[Na+].[Na+].[Na+] (some centres undefined)
Cavia porcellus [1]
  ED50: 0.07 µmol/kg
Mus musculus [18]
  Max reversal: 99.3%
Cavia porcellus [24]
  Max reversal: 98.6%
Mus musculus [3]
  EC50: 1.8 µM
